The values below come from ChEMBL document CHEMBL1126100, “Anticancer activity in murine and human tumor cell lines of bis(platinum) complexes incorporating straight-chain aliphatic diamine linker groups” (J Med Chem, 1992).

What all share (type): functional, cell-based
The subject of one assay is L1210 (DACH). The assay can be described thus: In vitro growth inhibition by the compound was determined in cisplatin-resistant murine L1210DACH cell lines. Conditions: Mus musculus. The essentials:
(§1)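 Growth inhibition of murine leukemia lines (cisplatin-resistant variants and cisplatin-sensitive L1210S, P388S) followed a published procedure, read out as ID50. Values are mean ± SEM of 3 to 17 separate experiments, or averages of at least two experiments. Each experiment's value was the mean of duplicates.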

Another assay has as its system L1210. The assay can be described thus: In vitro growth inhibition by the compound was determined in cisplatin-sensitive murine L1210S cell lines. Conditions: Mus musculus. The essentials: as §1
In another assay the test system is P388PtR4. The assay can be described thus: In vitro growth inhibition by the compound was determined in cisplatin-resistant murine P388PtR4 cell lines. Conditions: Mus musculus. The essentials: as §1
The subject of a further assay is P388/S. In words: In vitro growth inhibition by the compound was determined in cisplatin-sensitive murine P388S cell lines. Conditions: Mus musculus. A digest of the protocol:
as §1

Another assay concerns L1210 (PtR4). The assay can be described thus: In vitro growth inhibition by the compound was determined in cisplatin-resistant murine L1210PtR4 cell lines. The note with it: Mus musculus. A digest of the protocol:
as §1

A further assay relates to L1210 (DDP5). In words: In vitro growth inhibition by the compound was determined in cisplatin-resistant murine L1210DDP5 cell lines. The note with it: Mus musculus. The essentials:
as §1

The test system of a further assay is HCT-8. The assay can be described thus: In vitro growth inhibition by the compound was determined in human HCT-8 tumor cell lines. A digest of the protocol:
(§2)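 ID50 (µM) for growth inhibition of human tumor lines: HCT-8 colon adenocarcinoma and the H23, AH125 and H520 non-small cell lung carcinomas. Reported as mean ± SEM of at least four experiments, or as the average of at least two separate experiments.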

The next assay deals with NCI-H520. The assay can be described thus: In vitro growth inhibition by the compound was determined in human H520 tumor cell lines. A digest of the protocol: as §2
The test system of a further assay is NCI-H23. The assay can be described thus: In vitro growth inhibition by the compound was determined in human H23 tumor cell lines. A digest of the protocol: as §2
A further assay has as its system AH125 cell line. The assay can be described thus: In vitro growth inhibition by the compound was determined in human AH125 tumor cell lines. The essentials: as §2

As for “0-Hexyl-1,3-diamine-platinum 2,2-dichloride”, the ID50 is 9500 nM with L1210 (DACH); 210 nM in the assay with L1210; 2260 nM in the assay with P388PtR4; 210 nM in the assay on P388/S; 190 nM in the assay on L1210 (PtR4); 380 nM with L1210 (DDP5).
CI-973: the ID50 with HCT-8 was 4200 nM; in the assay on NCI-H520 it was 3900 nM; in the assay with NCI-H23 it was 3900 nM; in the assay with L1210 (DACH), 3600 nM; with L1210, 1400 nM; in the assay on P388PtR4, 3700 nM. The ID50 with P388/S turned out to be 220 nM; in the assay on L1210 (PtR4) it was 5400 nM; with L1210 (DDP5) it was 8600 nM.
Regarding CISPLATIN, the ID50 in the assay with AH125 cell line was determined as 700 nM; with HCT-8, 1300 nM; in the assay on NCI-H520, 470 nM; with NCI-H23, 310 nM; in the assay on L1210 (DACH), 2100 nM; in the assay on L1210, 920 nM. Besides, the ID50 was determined as 23300 nM with P388PtR4, 700 nM with P388/S, 19100 nM with L1210 (PtR4) and 16100 nM with L1210 (DDP5).
Take “mu-(1,5-pentanediamine-N,N')bis-(aminedioato(2-)-O,O'platimum (II))”: the ID50 stood at 3680 nM with AH125 cell line; 4420 nM with HCT-8; 1830 nM with NCI-H520; 1480 nM with NCI-H23; 9490 nM in the assay with L1210 (DACH); 3830 nM in the assay with L1210. Moreover, the ID50 in the assay with P388PtR4 amounted to 16000 nM; in the assay with P388/S, 2060 nM; in the assay with L1210 (PtR4) it was 13000 nM; in the assay with L1210 (DDP5), 17200 nM.
On to “mu-(1,7-Heptanediamine-N,N')bis-(cis-aminedichloroplatimum (II))”, for which the ID50 in the assay on AH125 cell line turned out to be 120 nM; in the assay with HCT-8, 100 nM; with NCI-H23 it was 30 nM; with L1210 (DACH) it was 500 nM; in the assay with L1210 it was 220 nM; in the assay on P388PtR4, 910 nM. Further, the results for the ID50 in the assay on P388/S, with L1210 (PtR4) and in the assay with L1210 (DDP5) were 140 nM, 730 nM and 1230 nM, respectively.
With “mu-(1,7-nanodiamine-N,N')bis-(cis-aminedichloroplatimum (II))”, the ID50 with AH125 cell line was found to be 260 nM; in the assay with HCT-8 it was 190 nM; in the assay with NCI-H520 it was 140 nM; in the assay on NCI-H23 it was 56 nM; with L1210 (DACH), 1600 nM; with L1210 it was 290 nM. In addition, the ID50 with P388PtR4 was determined as 3200 nM; with P388/S it was 210 nM; with L1210 (PtR4) it was 2200 nM; with L1210 (DDP5), 2800 nM.
